pEC50: −log10 of the molar value. Entries after “also recorded” stand apart in the source; their conditions may differ. Residues, ends and D or L forms follow the SMILES beside them. *: point of attachment. For = O=C* Where only a bound is given, the exact number is not on record here.

Test [1] concerns the target T1, mFPR1 (Mus musculus, UniProt P33766).
T1 sequence (P33766 1-364): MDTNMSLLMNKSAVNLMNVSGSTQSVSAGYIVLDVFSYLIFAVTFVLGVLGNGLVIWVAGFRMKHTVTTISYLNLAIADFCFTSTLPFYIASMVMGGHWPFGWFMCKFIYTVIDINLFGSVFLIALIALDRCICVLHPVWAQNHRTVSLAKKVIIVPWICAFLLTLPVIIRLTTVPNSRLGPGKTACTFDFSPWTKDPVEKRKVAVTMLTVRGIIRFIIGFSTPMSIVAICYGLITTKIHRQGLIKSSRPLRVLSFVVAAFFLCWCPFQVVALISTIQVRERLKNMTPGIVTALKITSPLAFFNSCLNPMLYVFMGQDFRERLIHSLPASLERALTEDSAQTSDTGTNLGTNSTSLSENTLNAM
Briefly: Ca2+ mobilization in mFPR1-RBL cells. Type of test: cell-based. Background: Calcium assays in cells follow changes in intracellular calcium, usually with a dye or a luminescent sensor.

For another test, the system named is WT neutrophils. Briefly: Superoxide production, WT neutrophils. Type of test: cell-based, mouse (C57BL/6). An outline of the steps: (§1)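 Bone-marrow neutrophils from age- and gender-matched mfpr1-/- and WT C57BL/6 mice (8–10 wk), 5 × 10^6 cells/ml in HBSS with 0.5% BSA. Preincubated 5 min at 37°C with isoluminol, 40 U/ml HRP and 5 μM cytochalasin B. Chemiluminescence: 5 min basal, then every minute for 15 min after agonist. SOD controls; 200 ng/ml PMA time course. Peptide responses as area under curve over first 10 min; two experiments in triplicate.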

The subject of test [2] is mfpr1^-/- neutrophils. Briefly: Superoxide production, mfpr1-/- neutrophils. Type of test: cell-based, mouse (mfpr1^-/-). An outline of the steps:
as §1

Test [3] concerns mouse neutrophils. Briefly: Ex vivo chemotaxis. Type of test: cell-based. The conditions noted are these: CD1 mice, Transwell, 30 min, 37°C. An outline of the steps:
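Bone marrow neutrophils from CD1 mice, purified on a Nycoprep/72% Percoll gradient after RBC lysis. Cells at 5 × 10^6 cells/ml in HBSS/0.5% BSA, prewarmed 20 min at 37°C. Agonist placed in BSA-precoated lower wells under 3 μm pore inserts, cells added on top. After 30 min at 37°C, cells in the bottom chamber were counted. Counts with ligand in both chambers were subtracted to remove chemokinesis.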

For test [4], the system named is mouse neutrophils. Briefly: Ca2+ mobilization, mouse bone marrow neutrophils. The class given is cell-based.
For test [5], the system named is mouse neutrophils. Briefly: Superoxide production, mouse bone marrow neutrophils. The class given is cell-based. The method in brief:
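Isoluminol-enhanced chemiluminescence on mouse bone-marrow neutrophils at 5 × 10^6 cells/ml in HBSS with 0.5% BSA, preincubated 5 min at 37°C with isoluminol, 40 U/ml HRP and 5 μM cytochalasin B. Basal reading 5 min, then agonist at graded concentrations, read each minute for 15 min; SOD controls run in parallel. Cumulative superoxide taken as area under curve over first 5 min; two experiments in duplicate.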

Test [6] addresses T1, mFPR1. Briefly: ERK1/2 phosphorylation in mFPR1-RBL cells. The class given is cell-based. The conditions noted are these: Western blot. An outline of the steps: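 RBL-2H3 cells stably expressing mFPR1 (G418-selected; DMEM, 20% FBS, 250 μg/ml G418), with untransfected RBL cells as control. Cultured 24 h, serum-starved 4 h, then stimulated at graded concentrations for various times. Lysed in ice-cold SDS loading buffer, sonicated, boiled. Western blot for phospho-ERK1/2, with total ERK1/2 as loading control. Two independent experiments.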
On the technique in general: A western blot detects proteins with antibodies after separation by electrophoresis.

The test system of test [7] is mock-transfected RBL cells. Briefly: ERK1/2 phosphorylation in mock-transfected RBL cells. The class given is cell-based, rat. The note with it: at the concentrations tested (10 nM, 1 μM). An outline of the steps:
(§2)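 Stably transfected or mock-transfected RBL-2H3 cells cultured 24 h, serum-starved 4 h, then stimulated over various time intervals. Stopped on ice in SDS-PAGE loading buffer, sonicated and boiled. Western blot with anti-phospho-ERK1/2 (1/1000), loading checked with anti-ERK1/2 (1/1000), HRP anti-rabbit secondary (1/3000). Two independent experiments.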

The subject of test [8] is mFPR2. Briefly: ERK1/2 phosphorylation in mFPR2-RBL cells. Type of test: cell-based, mouse. The conditions noted are these: at the concentrations tested; data not shown. An outline of the steps: as §2
The subject of test [9] is mouse neutrophils. Briefly: Degranulation. Type of test: cell-based, mouse (C57BL/6). The method in brief:
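WT C57BL/6 and mfpr1-/- bone-marrow neutrophils preincubated with 10 μM cytochalasin B in HBSS, 20 mM HEPES (pH 7.4), 0.1% BSA: 15 min on ice, then 15 min at 37°C. Stimulated 10 min at 37°C, chilled and spun. Supernatant mixed 1:1 with 10 mM 4-methylumbelliferyl β-D-glucuronide (pH 4.0, 0.1% Triton X-100) 15 min at 37°C. Glycine/EDTA stop (pH 10.4); fluorescence 365/460 nm, as % of lysate total.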

Test [10] concerns mfpr1^-/- neutrophils. Briefly: Degranulation. The note with it: KO. Type of test: cell-based, mouse (mfpr1^-/-). The method in brief:
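Bone marrow neutrophils from 8-10 wk mfpr1-/- mice (C57BL/6 background) and matched WT mice. Cells preincubated with 10 μM cytochalasin B in HBSS, 20 mM HEPES pH 7.4, 0.1% BSA, 15 min on ice then 15 min at 37°C. Stimulated 10 min at 37°C, then chilled. Supernatant reacted with 4-methylumbelliferyl β-D-glucuronide (pH 4.0), 15 min at 37°C. Fluorescence read at 365/460 nm. Release expressed as % of total from Triton X-100 lysate.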

The target of test [11] is T1, mFPR1. The conditions noted are these: cited from earlier work.
Test [12] concerns mouse neutrophils. The conditions noted are these: cited from earlier work.
For test [13], the target named is T1, mFPR1. The note with it: cited from earlier work. This is another data set of the same source.
The subject of test [14] is mouse neutrophils. The note with it: mice; cited from earlier work.
The subject of a further test is human neutrophils. The note with it: cited from earlier work.
The test system of test [15] is human formyl peptide receptor (FPR) 1. The note with it: cited from earlier work.
Another test relates to FPRL1. The conditions noted are these: b40: fMIVIL ref 22; b3: fMLF ref 16; cited from earlier work.
For test [16], the system named is mFPR2. The conditions noted are these: vs mFPR1; cited from earlier work.
The subject of a further test is neutrophils from cow. The conditions noted are these: cited from earlier work.
The test system of the next test is neutrophils from pig. The note with it: cited from earlier work.
The subject of another test is neutrophils from dog. The note with it: cited from earlier work.
In a further test the test system is neutrophils from cat. The note with it: cited from earlier work.
The subject of test [17] is neutrophils from mfpr1-deficient mice. The conditions noted are these: ex vivo; cited from earlier work.

What is called pEC50 is the EC50 on a negative log10 scale, so that one unit is a factor of ten. A high value points to a small EC50. On mFPR1 [1], `CC[C@H](C)[C@H](NC(=O)[C@H](CCSC)NC=O)C(=O)N[C@@H](Cc1ccccc1)C(=O)N[C@@H](CC(C)C)C(=O)O` [fMIFL, N-formyl-Met-Ile-Phe-Leu] (For-MIFL-OH) gave a negative-log EC50 (pEC50) of 8.00.

In turn, `CC[C@H](C)[C@H](NC(=O)[C@H](CCSC)NC=O)C(=O)N[C@H](C(=O)N[C@H](C(=O)N[C@@H](CC(C)C)C(=O)O)[C@@H](C)CC)C(C)C` [fMIVIL, N-formyl-Met-Ile-Val-Ile-Leu] (For-MIVIL-OH) had a pEC50 on mFPR1 [1] of 8.00.

For the molecule `CCCCCCCCCCCCCC(=O)O[C@@H]1[C@@H](C)[C@@]2(O)[C@@H](C=C(CO)C[C@]3(O)C(=O)C(C)=C[C@@H]23)[C@@H]2C(C)(C)[C@]12OC(C)=O` [phorbol ester, phorbol myristate ester], in the test with WT neutrophils (200 ng/ml phorbol myristate ester, WT compared with KO), the “superoxide production on phorbol ester stimulation, WT neutrophils” value is “responded similarly”. In addition, in the test with mfpr1^-/- neutrophils [2] (200 ng/ml phorbol myristate ester, KO compared with WT), the “superoxide production on phorbol ester stimulation, mfpr1-/- neutrophils” value is reported as “responded similarly”.

With N-formyl-Met-Leu-Phe [fMLF], in the test with mouse neutrophils [3], the “neutrophil migration at 100 nM” value was “did not stimulate significant neutrophil migration”. In addition, the “Ca2+ mobilization at 10 nM” value in the test with mouse neutrophils [4] (10 nM, FLIPR dye) is on record as “but not fMLF”. Moreover, the “lowest concentration with evident Ca2+ mobilization” value in the test with mouse neutrophils [4] (not evident below 100 nM) is at least 100 nM. The “superoxide production at 5 μM relative to fMIVIL and fMIFL” value with mouse neutrophils [5] (5 μM) is on record as “about one-half”. Also, the “threshold concentration for superoxide generation” value in the test on mouse neutrophils [5] (isoluminol chemiluminescence, 37°C) is given as “above 1 μM”. For the same molecule, the “concentration inducing Ca2+ flux” value on mFPR1 [1] (mFPR1-RBL) is listed as “above 1 μM”. In addition, the “ERK1/2 phosphorylation at 10 nM” value at mFPR1 [6] (10 nM) is given as “but not at 10 nM”. For the same molecule, at mFPR1 [6] (1 μM), the “ERK1/2 phosphorylation at 1 μM” value is given as “could induce ERK1/2 phosphorylation”. Moreover, the “ERK1/2 phosphorylation in mock-transfected RBL cells” value in test [7] is listed as “none of the peptides was able to induce detectable phosphorylation”. Also, the “ERK1/2 phosphorylation in mFPR2-RBL cells” value in the test with mFPR2 [8] is “none of the peptides was able to induce detectable phosphorylation”. In addition, the “superoxide production, WT neutrophils” value in the test with WT neutrophils (C57BL/6 WT) is on record as “less potent”. The “superoxide production, mfpr1-/- neutrophils” value in the test with mfpr1^-/- neutrophils [2] (mfpr1^-/-) was “very little superoxide was generated”. Besides, in the test with mouse neutrophils [9] (10 μM (maximal concentration used), WT neutrophils), the “β-glucuronidase release, percent of cell-associated enzyme” value was 5%. In addition, the “β-glucuronidase release relative to maximal release by fMIVIL and fMIFL” value in the test with mouse neutrophils [9] (10 μM fMLF) was “about one-half”. The “lowest concentration with significant β-glucuronidase release” value with mouse neutrophils [9] (WT neutrophils, not significant below 1 μM) was at least 1 µM. The “β-glucuronidase release at 100 nM, mfpr1-/- neutrophils” value with mfpr1^-/- neutrophils [10] (100 nM) is recorded as “none of the three peptides was able to induce β-glucuronidase release”. Moreover, the “β-glucuronidase release above 1 μM, mfpr1-/- neutrophils” value with mfpr1^-/- neutrophils [10] (peptide concentrations above 1 μM) is “only a small amount of enzyme was released”. Further, the “ERK1/2 phosphorylation at 50 nM” value on mFPR1 [11] was “but not fMLF”. The “potency loss on mouse neutrophils vs human neutrophils” value with mouse neutrophils [12] (less potent for mouse than for human neutrophils) is recorded as 100 -fold. Further, in the test on mouse neutrophils [12] (mouse neutrophils, ref 17 (ref 17, 20)), the “concentration required for mouse neutrophil activation” value is “requiring micromolar concentrations for cell activation; also recorded: requires micromolar concentrations; also recorded: micromolar concentration range”. Further, the “agonist concentration required for calcium mobilization” value on mFPR1 [13] is at least 100 nM. For the same molecule, in the test with mouse neutrophils [14], the “fMLF concentration required for degranulation and superoxide production” value is 5 to 10 µM. Further, in the test on human neutrophils, the “ERK1/2 phosphorylation in human neutrophils” value was “rapid phosphorylation of the MAPKs ERK1/2”. In addition, in the test on human neutrophils (human neutrophils), the “concentration inducing bactericidal functions in human neutrophils” value was “nanomolar concentrations”. For the same molecule, the “agonist activity at human FPR1” value in test [15] is on record as “potent agonist”. The “affinity/response at FPRL1” value in the test with FPRL1 was “low affinities; also recorded: low-affinity receptor for fMLF”. Moreover, in the test on mFPR2 [16], the “response of mFPR2 to fMLF” value is recorded as “responds even more weakly”. For the same molecule, the “response of cow neutrophils” value with neutrophils from cow was “do not respond”. Further, the “response of pig neutrophils” value in the test on neutrophils from pig is on record as “do not respond”. Also, in the test with neutrophils from dog, the “response of dog neutrophils” value is on record as “do not respond”. In the test with neutrophils from cat, the “response of cat neutrophils” value is reported as “do not respond”. Further, in test [17], the “responsiveness of mfpr1-deficient neutrophils to fMLF” value is listed as “decreased responsiveness”.

With Superoxide dismutase, the “effect on detection of superoxide” value in the test with mouse neutrophils [5] (SOD, 250 units, added 10 min before stimulation with 1 μM peptide) is given as “effectively inhibited the detection of superoxide”.

The record behind these values is article PMC2705627 (Journal of immunology (Baltimore, Md. : 1950), 2008).
